From ChEMBL document CHEMBL4145692, “Discovery of a Locally and Orally Active CXCL12 Neutraligand (LIT-927) with Anti-inflammatory Effect in a Murine Model of Allergic Airway Hypereosinophilia” (J Med Chem, 2018)
In brackets after ≈: the same amount, converted by molar mass.

system: not listed separately; test: Kinetic solubility in pH 7.4 HEPES-BSA buffer at 5 uM incubated for 24 hrs at 20 degC by HPLC method; format: physicochemical; settings: read-out: Kinetic_solubility
Outline: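 Compound added from 10 mM DMSO stock to 5 μM in pH 7.4 HEPES-BSA buffer (1 g/L BSA), shaken 24 h at 20 °C. After centrifugation, supernatant concentration measured by HPLC against 5 and 10 μM standards.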

Row | SMILES | solubility kinetic at 24 h, 5 µM [µM]
1 | COc1cc(/C=C/C(=O)c2cccc(Cl)c2Cl)ccc1O | > 5
2 | COc1cc(/C=C/C(=O)c2ccc(C(C)C)cc2)ccc1O | 1.92 (≈ 0.569 µg/mL)
3 | Cl.NCCOCCOc1cc(/C=C/C(=O)c2ccc(Cl)cc2)ccc1O | > 5
4 | O=C(/C=C/c1ccc2c(c1)OCCO2)c1ccc(Cl)cc1 | > 5
5 | COc1cc(/C=C/C(=O)c2ccc(C(=O)O)cc2)ccc1O | > 5
6 | O=C(/C=C/c1ccc(O)c(O)c1)c1ccc(Cl)cc1 | > 5
7 | COc1cccc(/C=C/C(=O)c2ccc(Cl)cc2)c1 | 0.36 (≈ 0.0982 µg/mL)
8 | COc1cc(/C=C/C(=O)c2c(Cl)cccc2Cl)ccc1O | > 5
9 | COc1cc(/C=C/C(=O)c2cc(Cl)ccc2Cl)ccc1O | > 5
10 | COc1cc(/C=C/C(=O)c2ccccc2Cl)ccc1O | > 5
11 | COc1cc(/C=C2\CCc3cc(Cl)ccc3C2=O)ccc1O | > 5
12 | COc1cc(/C=C/C(=O)c2ccc(Cl)c(Cl)c2)ccc1O | > 5
13 | O=C(/C=C/c1ccc(O)cc1)c1ccc(Cl)cc1 | > 5
14 | COc1ccc(/C=C/C(=O)c2ccc(Cl)cc2)cc1O | > 5
15 | COc1cc(/C=C/C(=O)c2ccncc2)ccc1O | > 5
16 | COc1cc(/C=C/C(=O)c2cccnc2)ccc1O | > 5
17 | COc1cc(/C=C/C(=O)c2ccc(Cl)cc2)ccc1N | > 5
18 | COc1cc(/C=C/C(=N/O)c2ccc(Cl)cc2)ccc1O | > 5
19 | COc1cc(/C=C/C(=O)c2ccc(F)cc2)ccc1O | > 5
20 | COc1cc(/C=C/C(=O)c2ccc(Cl)cc2Cl)ccc1O | > 5
21 | Cl.NCCOCCOCCOc1cc(/C=C/C(=O)c2ccc(Cl)cc2)ccc1O | > 5
22 | COc1cc(/C=C/C(=O)c2ccc(Cl)cc2)ccc1[N+](=O)[O-] | > 5
23 | COc1cc(C(=O)/C=C/c2ccc(Cl)cc2)ccc1O | > 5
24 | CNc1nc(-c2ccc(Cl)cc2)cc(-c2ccc(O)c(OC)c2)n1 | > 5
25 | COc1ccc(/C=C/C(=O)c2ccc(Cl)cc2)cc1OC | > 5

molecular target: T1, Stromal cell-derived factor 1 (Homo sapiens, UniProt P48061); test: Binding affinity to Texas Red-labelled CXCL12 (unknown origin) assessed as inhibition of CXCL12-Texas Red binding to EGFP-labeled human CXCR4 expressed in HEK293 cell membranes at 10 uM pre-incubated for 1 hr by FRET-based binding assay; settings: not given
Outline: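 FRET binding assay in EGFP-CXCR4 HEK-293 cells. Compound at 10 μM preincubated with CXCL12 before addition to the cells; binding read as EGFP emission at 510 nm after CXCL12-Texas Red addition. T134 (20 μM) used as control.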

T1 sequence (P48061 whole entry): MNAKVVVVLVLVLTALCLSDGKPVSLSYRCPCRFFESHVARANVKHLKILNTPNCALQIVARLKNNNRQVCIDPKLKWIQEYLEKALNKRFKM

Row | SMILES | inhibition [%]
26 | COc1cc(/C=C2\CCc3cc(Cl)ccc3C2=O)ccc1O | 70

molecular target: T1, Stromal cell-derived factor 1; test: Binding affinity to Texas Red-labelled CXCL12 (unknown origin) assessed as inhibition of CXCL12-Texas Red binding to EGFP-labeled human CXCR4 expressed in HEK293 cell membranes pre-incubated for 1 hr by FRET-based binding assay; settings: not given
Outline: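 HEK-293 cells stably expressing human EGFP-CXCR4, 10⁶ cells/ml in HEPES buffer pH 7.4 with 0.1% BSA, 21 °C. CXCL12-Texas Red (100 nM) was preincubated 1 h at room temperature with compound or DMSO, then added at t=150 s. FRET read as loss of EGFP emission at 510 nm (excitation 470 nm) up to equilibrium. Ki from dose-response curves.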

Row | SMILES | Ki [nM]
27 | COc1cc(/C=C/C(=O)c2cccc(Cl)c2Cl)ccc1O | 357
28 | COc1cc(/C=C/C(=O)c2ccc(C(C)C)cc2)ccc1O | 25
29 | Cl.NCCOCCOc1cc(/C=C/C(=O)c2ccc(Cl)cc2)ccc1O | 1070
30 | O=C(/C=C/c1ccc2c(c1)OCCO2)c1ccc(Cl)cc1 | 1380
31 | COc1cc(/C=C/C(=O)c2ccc(C(=O)O)cc2)ccc1O | 5350
32 | O=C(/C=C/c1ccc(O)c(O)c1)c1ccc(Cl)cc1 | 350
33 | COc1cccc(/C=C/C(=O)c2ccc(Cl)cc2)c1 | > 10000
34 | COc1cc(/C=C/C(=O)c2c(Cl)cccc2Cl)ccc1O | 71
35 | COc1cc(/C=C/C(=O)c2cc(Cl)ccc2Cl)ccc1O | 53
36 | COc1cc(/C=C/C(=O)c2ccccc2Cl)ccc1O | 107
37 | COc1cc(/C=C/C(=O)c2ccc(Cl)c(Cl)c2)ccc1O | 714
38 | O=C(/C=C/c1ccc(O)cc1)c1ccc(Cl)cc1 | 625
39 | COc1ccc(/C=C/C(=O)c2ccc(Cl)cc2)cc1O | > 10000
40 | COc1cc(/C=C/C(=O)c2ccncc2)ccc1O | > 10000
41 | COc1cc(/C=C/C(=O)c2cccnc2)ccc1O | > 10000
42 | COc1cc(/C=C/C(=O)c2ccc(Cl)cc2)ccc1N | > 10000
43 | COc1cc(/C=C/C(=N/O)c2ccc(Cl)cc2)ccc1O | > 10000
44 | COc1cc(/C=C/C(=O)c2ccc(F)cc2)ccc1O | 430
45 | COc1cc(/C=C/C(=O)c2ccc(Cl)cc2Cl)ccc1O | 48
46 | COc1cc(-c2cc(-c3ccc(Cl)cc3)n[nH]2)ccc1O | > 10000
47 | Cl.NCCOCCOCCOc1cc(/C=C/C(=O)c2ccc(Cl)cc2)ccc1O | 475
48 | COc1cc(/C=C/C(=O)c2ccc(Cl)cc2)ccc1[N+](=O)[O-] | > 10000
49 | COc1cc(CCC(=O)c2ccc(Cl)cc2)ccc1O | > 10000
50 | COc1cc(C(=O)/C=C/c2ccc(Cl)cc2)ccc1O | > 10000
51 | CNc1nc(-c2ccc(Cl)cc2)cc(-c2ccc(O)c(OC)c2)n1 | > 10000
52 | COc1ccc(/C=C/C(=O)c2ccc(Cl)cc2)cc1OC | > 10000
